Each block holds one compound with its values, some of them ahead of it. Activity calls are given as the source filed them. The rule behind the calls is not given here.
How the values were obtained:
BT-245 [1] = assay: Growth inhibition of K27M knock-out human BT-245 cells at 0.5 to 10 uM after 7 days by Alamar blue assay; type: functional, cell-based; settings: dose 0.5-10 µM, time 7.0 day
Procedure, shortened: (§1)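 Tumor-derived cells were grown in NS-A proliferation medium with bFGF (10 ng/mL), rhEGF (20 ng/mL) and heparin on poly-L-ornithine/laminin coating. They were plated at 7000 cells/well and exposed to EZH2 inhibitor (0.5–10 uM) or DMSO vehicle for 7 days, with media changed every 3 days. Alamar blue was added on day 7 for 6 h and absorbance read at 570 and 600 nm. Percent difference versus untreated growth control was derived from an extinction-coefficient formula; values are the mean of three replicates ± SEM.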

BT-245 [2] = assay: Growth inhibition of human BT-245 cells expressing mutant K27M at 0.5 to 10 uM after 7 days by Alamar blue assay; type: functional, cell-based; settings: dose 0.5-10 µM, time 7.0 day; procedure, shortened: as §1
BT-245 [3] = assay: Growth inhibition of human BT-245 cells expressing mutant K27M at 2.5 uM assessed as normalized cell index after 7 days by Alamar blue assay relative to control; type: functional; settings: time 7 day; procedure, shortened: as §1
BT-245 [4] = assay: Growth inhibition of human BT-245 cells expressing mutant K27M at 1.5 uM assessed as normalized cell index after 7 days by Alamar blue assay relative to control; type: functional; settings: time 7 day; procedure, shortened: as §1
BT-245 [5] = assay: Growth inhibition of human BT-245 cells expressing mutant K27M at 3 uM assessed as normalized cell index after 7 days by Alamar blue assay relative to control; type: functional; settings: time 7 day; procedure, shortened: as §1
[6] = molecular target: Histone-lysine N-methyltransferase EZH2 (Homo sapiens) (UniProt Q15910); assay: Inhibition of EZH2 in human BT-245 cells expressing mutant K27M assessed as decrease in H3K27me2 deposition by western blot method; type: cell-based
Chain of Histone-lysine N-methyltransferase EZH2 (Homo sapiens) (Q15910 whole entry, looked up): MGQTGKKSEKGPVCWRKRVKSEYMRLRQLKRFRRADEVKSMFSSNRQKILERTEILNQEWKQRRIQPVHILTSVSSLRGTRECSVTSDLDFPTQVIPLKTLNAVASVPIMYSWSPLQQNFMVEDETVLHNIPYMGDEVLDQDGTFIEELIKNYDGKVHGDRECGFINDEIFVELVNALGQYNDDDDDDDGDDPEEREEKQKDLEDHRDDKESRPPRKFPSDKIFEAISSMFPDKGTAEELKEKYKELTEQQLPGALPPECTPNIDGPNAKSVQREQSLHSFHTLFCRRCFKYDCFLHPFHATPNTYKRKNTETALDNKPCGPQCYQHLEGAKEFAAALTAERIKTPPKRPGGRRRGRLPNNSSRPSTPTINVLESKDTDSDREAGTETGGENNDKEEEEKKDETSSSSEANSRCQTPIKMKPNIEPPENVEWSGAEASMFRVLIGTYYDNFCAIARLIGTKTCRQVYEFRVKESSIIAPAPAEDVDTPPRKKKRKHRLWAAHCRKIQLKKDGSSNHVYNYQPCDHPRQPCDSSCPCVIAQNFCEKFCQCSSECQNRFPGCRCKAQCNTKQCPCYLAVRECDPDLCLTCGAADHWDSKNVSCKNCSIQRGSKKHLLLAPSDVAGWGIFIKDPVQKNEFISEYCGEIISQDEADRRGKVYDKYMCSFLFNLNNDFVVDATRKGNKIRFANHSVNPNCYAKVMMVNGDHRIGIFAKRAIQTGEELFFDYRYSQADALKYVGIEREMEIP

[7] = molecular target: Histone-lysine N-methyltransferase EZH2 (Homo sapiens) (UniProt Q15910); assay: Inhibition of EZH2 in human G477 cells assessed as decrease in H3K27me2 deposition by western blot method; type: cell-based
[8] = molecular target: Histone-lysine N-methyltransferase EZH2 (Homo sapiens) (UniProt Q15910); assay: Inhibition of EZH2 in human BT-245 cells expressing mutant K27M assessed as decrease in H3K27me3 deposition by western blot method; type: cell-based
[9] = molecular target: Histone-lysine N-methyltransferase EZH2 (Homo sapiens) (UniProt Q15910); assay: Inhibition of EZH2 in human G477 cells assessed as decrease in H3K27me3 deposition by western blot method; type: cell-based
BT-245 [10] = assay: Growth inhibition of K27M knock-out human BT-245 cells at 10 uM assessed as normalized cell index after 7 days by Alamar blue assay relative to control; type: functional; settings: time 7 day; procedure, shortened: as §1
BT-245 [11] = assay: Growth inhibition of K27M knock-out human BT-245 cells at 8 uM assessed as normalized cell index after 7 days by Alamar blue assay relative to control; type: functional; settings: time 7 day; procedure, shortened: as §1
BT-245 [12] = assay: Growth inhibition of K27M knock-out human BT-245 cells at 7 uM assessed as normalized cell index after 7 days by Alamar blue assay relative to control; type: functional; settings: time 7 day; procedure, shortened: as §1
BT-245 [13] = assay: Growth inhibition of K27M knock-out human BT-245 cells at 5 uM assessed as normalized cell index after 7 days by Alamar blue assay relative to control; type: functional; settings: time 7 day; procedure, shortened: as §1
BT-245 [14] = assay: Growth inhibition of K27M knock-out human BT-245 cells at 4 uM assessed as normalized cell index after 7 days by Alamar blue assay relative to control; type: functional; settings: time 7 day; procedure, shortened: as §1
BT-245 [15] = assay: Growth inhibition of K27M knock-out human BT-245 cells at 3.5 uM assessed as normalized cell index after 7 days by Alamar blue assay relative to control; type: functional; settings: time 7 day; procedure, shortened: as §1
BT-245 [16] = assay: Growth inhibition of K27M knock-out human BT-245 cells at 3 uM assessed as normalized cell index after 7 days by Alamar blue assay relative to control; type: functional; settings: time 7 day; procedure, shortened: as §1
BT-245 [17] = assay: Growth inhibition of K27M knock-out human BT-245 cells at 2.5 uM assessed as normalized cell index after 7 days by Alamar blue assay relative to control; type: functional; settings: time 7 day; procedure, shortened: as §1
BT-245 [18] = assay: Growth inhibition of K27M knock-out human BT-245 cells at 1.5 uM assessed as normalized cell index after 7 days by Alamar blue assay relative to control; type: functional; settings: time 7 day; procedure, shortened: as §1
BT-245 [19] = assay: Growth inhibition of human BT-245 cells expressing mutant K27M at 10 uM assessed as normalized cell index after 7 days by Alamar blue assay relative to control; type: functional; settings: time 7 day; procedure, shortened: as §1
BT-245 [20] = assay: Growth inhibition of human BT-245 cells expressing mutant K27M at 7 uM assessed as normalized cell index after 7 days by Alamar blue assay relative to control; type: functional; settings: time 7 day; procedure, shortened: as §1
BT-245 [21] = assay: Growth inhibition of human BT-245 cells expressing mutant K27M at 5 uM assessed as normalized cell index after 7 days by Alamar blue assay relative to control; type: functional; settings: time 7 day; procedure, shortened: as §1
BT-245 [22] = assay: Growth inhibition of human BT-245 cells expressing mutant K27M at 4 uM assessed as normalized cell index after 7 days by Alamar blue assay relative to control; type: functional; settings: time 7 day; procedure, shortened: as §1
BT-245 [23] = assay: Growth inhibition of human BT-245 cells expressing mutant K27M at 3.5 uM assessed as normalized cell index after 7 days by Alamar blue assay relative to control; type: functional; settings: time 7 day; procedure, shortened: as §1

SMILES: CCCc1cc(C)[nH]c(=O)c1CNC(=O)c1cc(-c2ccnc(N3CCN(C)CC3)c2)cc2c1cnn2C(C)C
Activity (BT-245 [1]): Active
Activity (BT-245 [2]): Active

inhibition [6]: Active
inhibition [7]: Active
inhibition [8]: Active
inhibition [9]: Active
SMILES: CCCc1cc(C)[nH]c(=O)c1CNC(=O)c1cc(-c2ccc(N3CCN(C(C)C)CC3)nc2)cc2c1cnn2C(C)C
Activity_index (BT-245 [3]): 96%
Activity_index (BT-245 [4]): 93.5%
Activity_index (BT-245 [5]): 93.39%
Activity_index (BT-245 [10]): 50.02%
Activity_index (BT-245 [11]): 63.65%
Activity_index (BT-245 [12]): 106.11%
Activity_index (BT-245 [13]): 108.08%
Activity_index (BT-245 [14]): 109.66%
Activity_index (BT-245 [15]): 97.97%
Activity_index (BT-245 [16]): 112.32%
Activity_index (BT-245 [17]): 106.57%
Activity_index (BT-245 [18]): 107.71%
Activity_index (BT-245 [19]): 27.95%
Activity_index (BT-245 [20]): 25.18%
Activity_index (BT-245 [21]): 73.66%
Activity_index (BT-245 [22]): 85.7%
Activity_index (BT-245 [23]): 92.89%

— ChEMBL document CHEMBL5712905, “H3K27M induces defective chromatin spread of PRC2-mediated repressive H3K27me2/me3 and is essential for glioma tumorigenesis” (2019)
